# Test results published in ChEMBL document CHEMBL3045704, “Biflavonoids isolated from Selaginella lepidophylla inhibit photosynthesis in spinach chloroplasts” (J Agric Food Chem, 2008).
# Calls of active or inactive are those of the source. The calls are words filed in the database; no cut-off is given here.
# How the values were obtained:
# [1] = target: Photosystem II protein D1 (Spinacia oleracea) (UniProt P69560); assay: Inhibition of photosystem II in Spinacia oleracea (spinach) leaves intact chloroplasts assessed as electron transport flow from H2O to DCPIP at 200 uM; design: scale not given: the % may be the effect or the level left
# How it was run: (§1)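 Uncoupled PSII, water to DCPIP, was followed as DCPIP-supported O2 evolution on a Clark electrode. Medium: basal electron transport medium with 1 µM DBMIB, 100 µM DCPIP, 300 µM K3[Fe(CN)6] and 6 mM NH4Cl, without MV. I50 values were calculated.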
# [2] = target: Photosystem II protein D1 (Spinacia oleracea) (UniProt P69560); assay: Inhibition of photosystem II in Spinacia oleracea (spinach) leaves intact chloroplasts assessed as electron transport flow from H2O to DCPIP at 300 uM; design: scale not given: the % may be the effect or the level left; how it was run: as §1
# [3] = target: Photosystem II protein D1 (Spinacia oleracea) (UniProt P69560); assay: Inhibition of photosystem II in Spinacia oleracea (spinach) leaves intact chloroplasts assessed as electron transport flow from H2O to DCPIP at 100 uM; design: scale not given: the % may be the effect or the level left; how it was run: as §1
# [4] = target: T1, Photosystem I iron-sulfur center (Spinacia oleracea) (UniProt P10098); assay: Inhibition of photosystem I in Spinacia oleracea (spinach) leaves intact chloroplasts assessed as electron transport flow from TMQH2 to MV at 300 uM; design: scale not given: the % may be the effect or the level left
# T1 sequence (whole entry): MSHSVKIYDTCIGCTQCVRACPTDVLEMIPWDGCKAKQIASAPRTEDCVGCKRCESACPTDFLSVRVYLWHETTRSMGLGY
# How it was run: (§2)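 Electron flow from TMQH2 to MV was determined polarographically with a Clark electrode in basal electron transport medium.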
# Spinacia oleracea [5] = assay: Inhibition of thylakoid membrane bound Magnesium-transporting Mg2+ ATPase in Spinacia oleracea (spinach) leaves chloroplasts assessed as enzyme activity at 100 uM; design: scale not given: the % may be the effect or the level left
# How it was run: (§3)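 Chloroplasts were ground in 350 mM sorbitol, 5 mM ascorbate and 20 mM MES pH 6.5, centrifuged 3000g for 60 s, washed, and resuspended in 35 mM HEPES pH 7.6. Light-triggered thylakoid-bound Mg2+-ATPase was assayed via released Pi (Sumner method), expressed as µM P/mg Chl/h and as % of control. Tested at 100–300 µM, or NH4Cl at 1–6 mM.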
# [6] = target: T1, Photosystem I iron-sulfur center (Spinacia oleracea); assay: Inhibition of photosystem I in Spinacia oleracea (spinach) leaves intact chloroplasts assessed as electron transport flow from DCPIP to MV at 100 uM; design: scale not given: the % may be the effect or the level left
# How it was run: (§4)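 Uncoupled PSI flow, reduced DCPIP to MV, in basal electron transport medium (3 mL). Additions: 10 µM DCMU, 100 µM DCPIP, 300 µM ascorbate and 6 mM NH4Cl. O2 uptake was monitored with a Clark electrode.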
# Spinacia oleracea [7] = assay: Inhibition of thylakoid membrane bound Magnesium-transporting Mg2+ ATPase in Spinacia oleracea (spinach) leaves chloroplasts assessed as enzyme activity at 300 uM; design: scale not given: the % may be the effect or the level left; how it was run: as §3
# [8] = target: T1, Photosystem I iron-sulfur center (Spinacia oleracea); assay: Inhibition of photosystem I in Spinacia oleracea (spinach) leaves intact chloroplasts assessed as electron transport flow from TMQH2 to MV at 100 uM; design: scale not given: the % may be the effect or the level left; how it was run: as §2
# Spinacia oleracea [9] = assay: Inhibition of ATP synthesis in Spinacia oleracea (spinach) leaves intact chloroplasts; assay type: functional; conditions: read-out: I50
# [10] = target: T1, Photosystem I iron-sulfur center (Spinacia oleracea); assay: Inhibition of photosystem I in Spinacia oleracea (spinach) leaves intact chloroplasts assessed as electron transport flow from TMQH2 to MV at 200 uM; design: scale not given: the % may be the effect or the level left; how it was run: as §2
# Spinacia oleracea [11] = assay: Inhibition of thylakoid membrane bound Magnesium-transporting Mg2+ ATPase in Spinacia oleracea (spinach) leaves chloroplasts assessed as enzyme activity at 200 uM; design: scale not given: the % may be the effect or the level left; how it was run: as §3
# [12] = target: T1, Photosystem I iron-sulfur center (Spinacia oleracea); assay: Inhibition of photosystem I in Spinacia oleracea (spinach) leaves intact chloroplasts assessed as electron transport flow from DCPIP to MV at 300 uM; design: scale not given: the % may be the effect or the level left; how it was run: as §4
# [13] = target: T1, Photosystem I iron-sulfur center (Spinacia oleracea); assay: Inhibition of photosystem I in Spinacia oleracea (spinach) leaves intact chloroplasts assessed as electron transport flow from DCPIP to MV at 200 uM; design: scale not given: the % may be the effect or the level left; how it was run: as §4
# Spinacia oleracea [14] = assay: Inhibition of uncoupled electron transport flow in Spinacia oleracea (spinach) leaves intact chloroplasts at 300 uM; assay type: functional
# Spinacia oleracea [15] = assay: Increase in chlorophyll a fluorescence in freshly lysed Spinacia oleracea (spinach) leaves chloroplasts at 10 uM
# Spinacia oleracea [16] = assay: Inhibition of thylakoid membrane bound Magnesium-transporting Mg2+ ATPase in Spinacia oleracea (spinach) leaves chloroplasts assessed as enzyme activity at 6 mM; design: scale not given: the % may be the effect or the level left; how it was run: as §3
# Spinacia oleracea [17] = assay: Inhibition of thylakoid membrane bound Magnesium-transporting Mg2+ ATPase in Spinacia oleracea (spinach) leaves chloroplasts assessed as enzyme activity at 1 mM; design: scale not given: the % may be the effect or the level left; how it was run: as §3
# Spinacia oleracea [18] = assay: Inhibition of thylakoid membrane bound Magnesium-transporting Mg2+ ATPase in Spinacia oleracea (spinach) leaves chloroplasts assessed as enzyme activity at 3 mM; design: scale not given: the % may be the effect or the level left; how it was run: as §3
# [19] = target: T1, Photosystem I iron-sulfur center (Spinacia oleracea); assay: Inhibition of photosystem I in Spinacia oleracea (spinach) leaves intact chloroplasts assessed as electron transport flow from TMQH2 to MV at 50 uM; design: scale not given: the % may be the effect or the level left; how it was run: as §2
# [20] = target: Photosystem II protein D1 (Spinacia oleracea) (UniProt P69560); assay: Inhibition of photosystem II in Spinacia oleracea (spinach) leaves intact chloroplasts assessed as electron transport flow from H2O to DCPIP at 50 uM; design: scale not given: the % may be the effect or the level left; how it was run: as §1
# [21] = target: T1, Photosystem I iron-sulfur center (Spinacia oleracea); assay: Inhibition of photosystem I in Spinacia oleracea (spinach) leaves intact chloroplasts assessed as electron transport flow from DCPIP to MV at 50 uM; design: scale not given: the % may be the effect or the level left; how it was run: as §4
# [22] = target: T1, Photosystem I iron-sulfur center (Spinacia oleracea); assay: Inhibition of photosystem I in Spinacia oleracea (spinach) leaves chloroplasts assessed as effect on partial reaction from PMS reduced with ascorbate to MV using KCN treated thylakoids
# How it was run: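 Chloroplasts were held in basal medium with 30 mM KCN for 60 min at 4 °C in the dark to release plastocyanin. They were then diluted in sucrose/30 mM HEPES-NaOH pH 7.2/2 mM MgCl2, centrifuged 5000g for 2 min and resuspended. Flow from 100 µM PMS/300 µM ascorbate to MV was assayed in basal medium plus 1 µM DBMIB.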
# [23] = target: Photosystem II protein D1 (Spinacia oleracea) (UniProt P69560); assay: Inhibition of photosystem II in Spinacia oleracea (spinach) leaves intact chloroplasts assessed as electron transport flow from DPC to DCPIP at 100 uM; design: scale not given: the % may be the effect or the level left
# How it was run: (§5)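 Thylakoids (45 µg Chl) were pretreated with 0.8 M Tris pH 8.0 for 30 min at 4 °C, centrifuged 5000g for 2 min and resuspended in reaction medium. Electron flow from DPC to DCPIP was read spectrophotometrically at 600 nm, with DCPIP reduction quantified by its molar extinction coefficient. I50 values were calculated.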
# [24] = target: Photosystem II protein D1 (Spinacia oleracea) (UniProt P69560); assay: Inhibition of photosystem II in Spinacia oleracea (spinach) leaves intact chloroplasts assessed as electron transport flow from DPC to DCPIP at 200 uM; design: scale not given: the % may be the effect or the level left; how it was run: as §5
# [25] = target: Photosystem II protein D1 (Spinacia oleracea) (UniProt P69560); assay: Inhibition of photosystem II in Spinacia oleracea (spinach) leaves intact chloroplasts assessed as electron transport flow from H2O to SiMo at 200 uM; design: scale not given: the % may be the effect or the level left
# How it was run: (§6)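 Uncoupled partial PSII reaction, water to silicomolybdate, measured by Clark electrode O2 evolution. Basal medium (sorbitol/KCl/MgCl2/KCN/30 mM tricine pH 8) was supplemented with 200 µM SiMo, 10 µM DCMU and 6 mM NH4Cl, without MV. I50 values were calculated.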
# [26] = target: Photosystem II protein D1 (Spinacia oleracea) (UniProt P69560); assay: Inhibition of photosystem II in Spinacia oleracea (spinach) leaves intact chloroplasts assessed as electron transport flow from DPC to DCPIP at 300 uM; design: scale not given: the % may be the effect or the level left; how it was run: as §5
# Spinacia oleracea [27] = assay: Inhibition of uncoupled electron transport flow in Spinacia oleracea (spinach) leaves intact chloroplasts; assay type: functional; conditions: read-out: I50
# Spinacia oleracea [28] = assay: Inhibition of basal electron transport flow in Spinacia oleracea (spinach) leaves intact chloroplasts at 88 uM; assay type: functional
# [29] = target: Photosystem II protein D1 (Spinacia oleracea) (UniProt P69560); assay: Inhibition of photosystem II in Spinacia oleracea (spinach) leaves intact chloroplasts assessed as electron transport flow from H2O to SiMo at 300 uM; design: scale not given: the % may be the effect or the level left; how it was run: as §6
# [30] = target: Photosystem II protein D1 (Spinacia oleracea) (UniProt P69560); assay: Inhibition of photosystem II in freshly lysed Spinacia oleracea (spinach) leaves chloroplasts assessed as induction of loss of reactions centers capacity to capture excitons at 300 to 900 uM
# How it was run: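 JIP-test on Chl a fluorescence transients of freshly lysed spinach chloroplasts, dark-adapted 5 min at 20 µg/mL Chl. Measured at room temperature with a Handy PEA at 300, 600 and 900 µM. Parameters such as […] VJ were derived from the curves and expressed relative to control (%). Results are the average of three replicates.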
# [31] = target: Photosystem II protein D1 (Spinacia oleracea) (UniProt P69560); assay: Inhibition of photosystem II in Spinacia oleracea (spinach) leaves intact chloroplasts assessed as electron transport flow from H2O to SiMo at 100 uM; design: scale not given: the % may be the effect or the level left; how it was run: as §6
Structure (SMILES),Activity [1],Activity [2],Activity [3],Activity [4],Activity (Spinacia oleracea [5]),Activity [6],Activity (Spinacia oleracea [7]),Activity [8],IC50 (Spinacia oleracea [9]),Activity [10],Activity (Spinacia oleracea [11]),Activity [12],Activity [13],Inhibition % (Spinacia oleracea [14]),other results
CN(C)C(=O)Nc1ccc(Cl)c(Cl)c1,,,,,,,,,,,,,,,Activity (Spinacia oleracea [15]): Active
Cl.N,,,,,,,,,,,,,,,Activity (Spinacia oleracea [16]): 124%; Activity (Spinacia oleracea [17]): 206%; Activity (Spinacia oleracea [18]): 240%
O=c1cc(-c2ccc(O)c(-c3c(O)cc4oc(-c5ccc(O)cc5)cc(=O)c4c3O)c2)oc2cc(O)cc(O)c12 [ROBUSTAFLAVONE],43%,29%,57%,100%,76%,100%,76%,100%,44 µM,100%,76%,100%,100%,,Activity [23]: 89%; Activity [24]: 35%; Activity [25]: 50%; Activity [26]: 9%; IC50 (Spinacia oleracea [27]): 88 µM; inhibition (Spinacia oleracea [28]): 22%; Activity [29]: 50%; inhibition [30]: Active; Activity [31]: 100%

# More lines, main results first:
Activity [1],Activity [2],Activity [3],Activity [4],Activity (Spinacia oleracea [5]),Activity [6],Activity (Spinacia oleracea [7]),Activity [8],IC50 (Spinacia oleracea [9]),Activity [10],Activity (Spinacia oleracea [11]),Activity [12],Activity [13],Structure (SMILES),Inhibition % (Spinacia oleracea [14]),other results
100%,100%,100%,100%,63%,100%,20%,100%,79 µM,100%,44%,100%,100%,COc1cc(O)cc2c1C(=O)CC(c1ccc(O)c(-c3c(O)cc4oc(-c5ccc(O)cc5)cc(=O)c4c3O)c1)O2 (stereo not drawn),25%,
100%,100%,100%,72%,53%,74%,34%,98%,39 µM,74%,47%,71%,71%,"O=C1CC(c2ccc(O)c(-c3c(O)cc4oc(-c5ccc(O)cc5)cc(=O)c4c3O)c2)Oc2cc(O)cc(O)c21 (stereo not drawn) [2,3-DIHYDROROBUSTAFLAVONE]",32%,Activity [19]: 100%; Activity [20]: 100%; Activity [21]: 96%; inhibition [22]: inactive
